Experiments:
[1] = Cmax in dog at 20 mg/kg, po; assay type: ADME, organism-based, Canis lupus familiaris; parameters: dose 20 mg/kg, route oral; details: in vivo
[2] = tested on: Human immunodeficiency virus 1; experiment: Antiviral activity against HIV1 isolate with RT 179E mutation relative to wild type; assay type: functional
Outline: (§1)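 Mutant RT clones built in pNL4-3.Luc.R−E− reporter, VSV-G-pseudotyped, single-round infection of HeLa-JC53 cells (15,000/well, MOI 0.03) with 1:4 serial compound dilutions in DMEM (phenol red-free), 2% FBS, 0.2% final DMSO; 48 h at 37°C, 5% CO2; luciferase chemiluminescence read-out. Fold change in EC50 relative to wild-type virus; mean of two tests.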

[3] = tested on: Human immunodeficiency virus 1; experiment: Antiviral activity against HIV1 isolate with RT 101P, 103N mutation relative to wild type; assay type: functional
[4] = tested on: Human immunodeficiency virus 1; experiment: Antiviral activity against HIV1 isolate with RT 101Q, 103N mutation relative to wild type; assay type: functional
[5] = tested on: Human immunodeficiency virus 1; experiment: Antiviral activity against HIV1 isolate with RT 103N, 188L mutation relative to wild type; assay type: functional
[6] = tested on: Human immunodeficiency virus 1; experiment: Antiviral activity against HIV1 isolate with RT 106A mutation relative to wild type; assay type: functional; outline: as §1
[7] = tested on: Human immunodeficiency virus 1; experiment: Antiviral activity against HIV1 isolate with RT 106A, F227L mutation relative to wild type; assay type: functional; outline: as §1
[8] = tested on: Human immunodeficiency virus 1; experiment: Antiviral activity against HIV1 isolate with RT 238N mutation relative to wild type; assay type: functional; outline: as §1
[9] = tested on: Human immunodeficiency virus 1; experiment: Antiviral activity against HIV1 isolate with RT 179G mutation relative to wild type; assay type: functional; outline: as §1
[10] = tested on: Human immunodeficiency virus 1; experiment: Antiviral activity against HIV1 isolate with RT 227L mutation relative to wild type; assay type: functional; outline: as §1
[11] = tested on: Human immunodeficiency virus 1; experiment: Antiviral activity against HIV1 isolate with RT 103R, 179D, 188L mutation relative to wild type; assay type: functional; outline: as §1
[12] = tested on: Human immunodeficiency virus 1; experiment: Antiviral activity against HIV1 isolate with RT 101E, 181C mutation relative to wild type; assay type: functional
[13] = tested on: Human immunodeficiency virus 1; experiment: Antiviral activity against HIV1 isolate with RT 103N, 106M mutation relative to wild type; assay type: functional
[14] = tested on: Human immunodeficiency virus 1; experiment: Antiviral activity against HIV1 isolate with RT 103S, 190A mutation relative to wild type; assay type: functional; outline: as §1
[15] = tested on: Human immunodeficiency virus 1; experiment: Antiviral activity against HIV1 isolate with RT 181I mutation relative to wild type; assay type: functional; outline: as §1
[16] = tested on: Human immunodeficiency virus 1; experiment: Antiviral activity against HIV1 isolate with RT 179T mutation relative to wild type; assay type: functional; outline: as §1
[17] = tested on: Human immunodeficiency virus 1; experiment: Antiviral activity against HIV1 isolate with RT 103N, 108I, 225H mutation relative to wild type; assay type: functional
[18] = tested on: Human immunodeficiency virus 1; experiment: Antiviral activity against HIV1 isolate with RT 98G, 103N, 108I mutation relative to wild type; assay type: functional; outline: as §1
[19] = tested on: Human immunodeficiency virus 1; experiment: Antiviral activity against HIV1 isolate with RT 101Q, 181C, 190S mutation relative to wild type; assay type: functional
[20] = tested on: Human immunodeficiency virus 1; experiment: Antiviral activity against HIV1 isolate with RT 101Q, 181C mutation relative to wild type; assay type: functional
[21] = tested on: Human immunodeficiency virus 1; experiment: Antiviral activity against HIV1 isolate with RT 101E, 108I, 181C, 190A mutation relative to wild type; assay type: functional
[22] = tested on: Human immunodeficiency virus 1; experiment: Antiviral activity against HIV1 isolate with RT 100I, 103N, 108I mutation relative to wild type; assay type: functional
[23] = tested on: Human immunodeficiency virus 1; experiment: Antiviral activity against HIV1 isolate with RT 101E, 181C, 190A mutation relative to wild type; assay type: functional
[24] = tested on: Human immunodeficiency virus 1; experiment: Antiviral activity against HIV1 isolate with RT 181C, 190A mutation relative to wild type; assay type: functional; outline: as §1
[25] = tested on: Human immunodeficiency virus 1; experiment: Antiviral activity against HIV1 isolate with RT 188L mutation relative to wild type; assay type: functional; outline: as §1
[26] = tested on: Human immunodeficiency virus 1; experiment: Antiviral activity against HIV1 isolate with RT 101Q mutation relative to wild type; assay type: functional
[27] = tested on: Human immunodeficiency virus 1; experiment: Antiviral activity against HIV1 isolate with RT 190S mutation relative to wild type; assay type: functional; outline: as §1
[28] = tested on: Human immunodeficiency virus 1; experiment: Antiviral activity against HIV1 isolate with RT 101E, 190A mutation relative to wild type; assay type: functional
[29] = tested on: Human immunodeficiency virus 1; experiment: Antiviral activity against HIV1 isolate with RT 100I, 103N mutation relative to wild type; assay type: functional
[30] = tested on: Human immunodeficiency virus 1; experiment: Antiviral activity against HIV1 isolate with RT 106I mutation relative to wild type; assay type: functional; outline: as §1
[31] = tested on: Human immunodeficiency virus 1; experiment: Antiviral activity against HIV1 isolate with RT 106I, 188L mutation relative to wild type; assay type: functional; outline: as §1
[32] = tested on: Human immunodeficiency virus 1; experiment: Antiviral activity against HIV1 isolate with RT K103N-F227L mutation; assay type: functional, organism-based
Outline: (§2)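 VSV-G-pseudotyped pNL4-3.Luc.R−E− molecular clones carrying the RT mutations, single-round infection of HeLa-JC53 cells (15,000/well) at MOI 0.03. Compounds serially diluted 1:4 in DMSO then in phenol red-free DMEM with 2% FBS, final DMSO 0.2%. Incubated 48 h at 37°C, 5% CO2. Luciferase read-out by chemiluminescence gives the EC50. Fold change is relative to wt virus, mean of two tests.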

[33] = tested on: Human immunodeficiency virus 1; experiment: Antiviral activity against HIV1 isolate with RT K103N-V108I-A98G mutation; assay type: functional, organism-based; outline: as §2
[34] = tested on: Human immunodeficiency virus 1; experiment: Antiviral activity against HIV1 isolate with RT A98G mutation; assay type: functional, organism-based; outline: as §2
[35] = tested on: Human immunodeficiency virus 1; experiment: Antiviral activity against HIV1 isolate with RT V106I, Y181C, F227L mutation in Hela-JC-53 cells; assay type: functional
[36] = tested on: Human immunodeficiency virus 1; experiment: Antiviral activity against HIV1 isolate with RT V106I, D123G, Y181C, F227L mutation in Hela-JC-53 cells; assay type: functional
[37] = tested on: Human immunodeficiency virus 1; experiment: Antiviral activity against wild type HIV1 NL4-3 in Hela-JC53 cells in the presence of 50% human serum after 48 hrs; assay type: functional, organism-based; details: Human immunodeficiency virus 1, NL4-3, Hela-JC53, 48 h
Outline: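 HeLa-JC53 cells (1.5 × 10^4) infected with VSV-G-pseudotyped NL4-3.Luci.R−E− reporter virus at MOI 0.03, with 1:4 serial compound dilutions. Heat-inactivated human serum added to final 0–50% on a basal 2% FBS medium. Incubated 48 h at 37°C in 5% CO2. Luciferase read-out; EC50 by nonlinear regression.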

[38] = tested on: Human immunodeficiency virus 1; experiment: Antiviral activity against HIV1 isolate with RT 101H mutation relative to wild type; assay type: functional
[39] = tested on: Human immunodeficiency virus 1; experiment: Antiviral activity against HIV1 isolate with RT 103N, 108I, 181C, 190A mutation relative to wild type; assay type: functional
[40] = tested on: Human immunodeficiency virus 1; experiment: Antiviral activity against HIV1 isolate with RT 103N, 108I, 190A mutation relative to wild type; assay type: functional
[41] = tested on: Human immunodeficiency virus 1; experiment: Antiviral activity against HIV1 isolate with RT 101Q, 103N, 225H mutation relative to wild type; assay type: functional
[42] = tested on: Human immunodeficiency virus 1; experiment: Antiviral activity against HIV1 isolate with RT 103N, 190S mutation relative to wild type; assay type: functional; outline: as §1
[43] = tested on: Human immunodeficiency virus 1; experiment: Antiviral activity against HIV1 isolate with RT 179D, 181C mutation relative to wild type; assay type: functional; outline: as §1
[44] = tested on: Human immunodeficiency virus 1; experiment: Antiviral activity against HIV1 isolate with RT 100F mutation relative to wild type; assay type: functional
[45] = tested on: Human immunodeficiency virus 1; experiment: Antiviral activity against HIV1 isolate with RT K103N-Y181C mutation; assay type: functional, organism-based; outline: as §2
[46] = tested on: Human immunodeficiency virus 1; experiment: Antiviral activity against HIV1 isolate with RT K103N-L100I mutation; assay type: functional, organism-based; outline: as §2
[47] = tested on: Human immunodeficiency virus 1; experiment: Antiviral activity against HIV1 isolate with RT Y188L mutation; assay type: functional, organism-based; outline: as §2
[48] = tested on: Human immunodeficiency virus 1; experiment: Antiviral activity against HIV1 isolate with RT 101R, 103N, 181C, 190A mutation relative to wild type; assay type: functional

NS(=O)(=O)c1ccc(NC(=O)CSc2nnc(Br)n2-c2ccc(C3CC3)c3ccccc23)c(Cl)c1
Cmax [1]: 1980 ng/mL | Fold change [2]: 2.4 | Fold change [3]: 2.2 | Fold change [4]: 5.2 | Fold change [5]: 3.9 | Fold change [6]: 6 | Fold change [7]: >100 | Fold change [8]: 0.7 | Fold change [9]: 0.3 | Fold change [10]: 0.47 | Fold change [11]: >100 | Fold change [12]: >100 | Fold change [13]: 12 | Fold change [14]: >100 | Fold change [15]: 5.4 | Fold change [16]: 1.3 | Fold change [17]: 2.6 | Fold change [18]: 2.2 | Fold change [19]: >100 | Fold change [20]: 8.9 | Fold change [21]: >100 | Fold change [22]: 1.9 | Fold change [23]: >100 | Fold change [24]: >100 | Fold change [25]: 11 | Fold change [26]: 2.2 | Fold change [27]: 3.9 | Fold change [28]: 83 | Fold change [29]: 0.9 | Fold change [30]: 0.9 | Fold change [31]: 62 | EC50 [32]: 0.08 nM | EC50 [33]: 0.24 nM | EC50 [34]: 0.3 nM | Fold change [35]: 18.7 | Fold change [36]: 9.1 | EC50 [37]: 13 nM | Fold change [38]: 2.5 | Fold change [39]: >100 | Fold change [40]: 20 | Fold change [41]: 3.9 | Fold change [42]: 18 | Fold change [43]: >100 | Fold change [44]: 1.8 | EC50 [45]: 0.23 nM | EC50 [46]: 0.05 nM | EC50 [47]: 0.81 nM

Cc1ccnc2c1NC(=O)c1cccnc1N2C1CC1 [NEVIRAPINE]
Fold change [2]: 1.9 | Fold change [3]: >100 | Fold change [4]: >100 | Fold change [5]: >100 | Fold change [6]: >100 | Fold change [7]: >100 | Fold change [8]: 1.9 | Fold change [9]: 0.1 | Fold change [10]: 2.1 | Fold change [11]: >100 | Fold change [12]: >100 | Fold change [13]: >100 | Fold change [14]: >100 | Fold change [15]: >100 | Fold change [16]: 0.5 | Fold change [17]: >100 | Fold change [18]: >100 | Fold change [19]: >100 | Fold change [20]: >100 | Fold change [21]: >100 | Fold change [22]: >100 | Fold change [23]: >100 | Fold change [24]: >100 | Fold change [25]: >100 | Fold change [26]: 2.8 | Fold change [27]: >100 | Fold change [28]: >100 | Fold change [29]: 42 | Fold change [30]: 1.1 | Fold change [31]: >100 | Fold change [38]: 12 | Fold change [39]: >100 | Fold change [40]: >100 | Fold change [41]: >100 | Fold change [42]: >100 | Fold change [48]: >100 | Fold change [43]: >100 | Fold change [44]: 2.4

Source: ChEMBL document CHEMBL1142195, “A novel nonnucleoside analogue that inhibits human immunodeficiency virus type 1 isolates resistant to current nonnucleoside reverse transcriptase inhibitors” (Antimicrob Agents Chemother, 2007)
